Measured values from ChEMBL document CHEMBL1240409, “Design, synthesis and evaluation of (E)-alpha-benzylthio chalcones as novel inhibitors of BCR-ABL kinase” (Bioorg Med Chem, 2010).

What was measured:
[1] = test system: K562; test: Growth inhibition of human K562 cells expressing p210Bcr/Abl after 96 hrs by trypan blue exclusion assay; assay type: functional, cell-based; conditions: K562, 96 h
Summary of the method: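 K562 cells were kept in RPMI with 10% FBS and penicillin–streptomycin at 37 °C under 5% CO2. Cells were seeded at 1 × 10^5 cells/mL with a range of compound concentrations, using DMSO as the negative control. After 96 h, viability was counted by Trypan blue exclusion and expressed as percent of DMSO control to derive GI50.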

[2] = test system: DU-145; test: Growth inhibition of human DU145 cells after 96 hrs by trypan blue exclusion assay; assay type: functional; conditions: DU-145, 96 h

Compound	GI50 [1]	GI50 [2]
O=C(/C(=C\c1ccc(O)c([N+](=O)[O-])c1)S(=O)(=O)Cc1ccccc1Cl)c1ccc(Cl)cc1	10 µM	10 µM
COc1ccccc1/C=C(\C(=O)c1ccc(Cl)cc1)S(=O)(=O)Cc1ccc(C)cc1	10 µM	10 µM
COc1cc(OC)c(/C=C(\C(=O)c2ccc(Br)cc2)S(=O)(=O)c2ccc(C)cc2)c(OC)c1	> 100 µM	> 100 µM
Cc1ccc(C)c(/C=C(/Sc2ccc(Br)cc2)C(=O)c2ccc(Cl)cc2)c1	10 µM	10 µM
Cc1ccsc1/C=C(/SCc1ccc(Cl)cc1)C(=O)c1ccc(Br)cc1	25 µM	25 µM
Cc1ccc(S(=O)(=O)/C(=C/c2c(O)cc(O)cc2O)C(=O)c2ccc(Cl)cc2)cc1	> 100 µM	> 100 µM
Cc1ccc(/C=C(/SCc2ccc(Cl)cc2)C(=O)c2ccc(Cl)cc2)s1	50 µM	50 µM
O=C(/C(=C\c1c(O)cc(O)cc1O)Sc1ccc(Br)cc1)c1ccc(Cl)cc1	50 µM	50 µM
CCOc1ccc(/C=C(\C(=O)c2ccc(Cl)cc2)S(=O)(=O)Cc2ccc(C)cc2)cc1OC	10 µM	10 µM
CSc1ccc(/C=C(\C(=O)c2ccc(Br)cc2)S(=O)(=O)Cc2ccc(F)cc2)cc1	> 100 µM	50 µM
O=C(O)c1cc(/C=C(\C(=O)c2c(F)c(F)c(F)c(F)c2F)S(=O)(=O)c2ccc(Br)cc2)ccc1O	> 100 µM	> 100 µM
Cc1cc(F)ccc1/C=C(/SCc1ccc(F)cc1)C(=O)c1ccc(Br)cc1	10 µM	10 µM
CSc1ccc(/C=C(\C(=O)c2ccc(Br)cc2)S(=O)(=O)Cc2ccc(C)cc2)cc1	10 µM	10 µM
CN(C)c1ccc(/C=C(\C(=O)c2ccc(Cl)cc2)S(=O)(=O)c2ccc(Br)cc2)cc1	50 µM	> 100 µM
CCOc1cc(/C=C(\C(=O)c2ccc(Cl)cc2)S(=O)(=O)Cc2ccc(Cl)cc2)ccc1O	10 µM	10 µM
COc1cc(/C=C(\C(=O)c2ccc(Cl)cc2)S(=O)(=O)Cc2ccccc2Cl)cc(OC)c1	50 µM	> 100 µM
COc1ccc(/C=C(\C(=O)c2ccc(Cl)cc2)S(=O)(=O)c2ccc(Br)cc2)cc1O	10 µM	10 µM
CCOc1ccc(/C=C(\C(=O)c2ccc(Cl)cc2)S(=O)(=O)Cc2ccc(F)cc2)cc1OC	25 µM	50 µM
O=C(/C(=C\c1ccc(F)cc1C(F)(F)F)[S+]([O-])Cc1ccc(Cl)cc1)c1ccc(Cl)cc1 (stereo unspecified)	50 µM	50 µM
O=C(/C(=C\c1ccc(Cl)cc1Cl)S(=O)(=O)c1ccc(Br)cc1)c1ccc(Cl)cc1	25 µM	50 µM
Cc1ccc(S/C(=C/c2c(F)c(F)c(F)c(F)c2F)C(=O)c2ccc(Cl)cc2)cc1	25 µM	25 µM
O=C(/C(=C\c1ccc(-c2ccccc2)s1)SCc1ccc(F)cc1)c1ccc(Br)cc1	50 µM	> 100 µM
COc1cc(OC)c(C=C(SCc2ccccc2Cl)C(=O)c2ccc(Cl)cc2)c(OC)c1	10 µM	25 µM
Cc1ccsc1/C=C(/SCc1ccc(Cl)cc1)C(=O)c1ccc(Cl)cc1	50 µM	50 µM

Compound	GI50 [1]	GI50 [2]
O=C(/C(=C\c1ccc(F)cc1C(F)(F)F)SCc1ccc(F)cc1)c1ccc(Br)cc1	10 µM	10 µM
Cc1ccc(S/C(=C/c2ccc(-c3ccccc3)cc2)C(=O)c2ccc(Br)cc2)cc1	25 µM	50 µM
Cc1ccc(S/C(=C/c2c(O)cc(O)cc2O)C(=O)c2ccc(Br)cc2)cc1	50 µM	> 100 µM
O=C(O)c1ccc(C(=O)/C(=C\c2ccc(O)c([N+](=O)[O-])c2)SCc2ccc(F)cc2)cc1	50 µM	> 100 µM
Cc1ccc(CS(=O)(=O)/C(=C/c2c[nH]c3ccc(Br)cc23)C(=O)c2ccc(Cl)cc2)cc1	10 µM	10 µM
Cc1ccc(CS/C(=C/c2ccc(N(C)C)cc2)C(=O)c2ccc(Cl)cc2)cc1	15 µM	> 100 µM
O=C(/C(=C\c1cc(Br)c(O)c(Br)c1)SCc1ccc(Br)cc1)c1ccc(Br)cc1	10 µM	1 µM
Cc1ccc(S/C(=C/c2cc(Cl)cc(Cl)c2Cl)C(=O)c2ccc(Cl)cc2)cc1	50 µM	50 µM
CN(C)c1ccc(/C=C(/Sc2ccc(Br)cc2)C(=O)c2ccc(Cl)cc2)cc1	> 100 µM	> 100 µM
Cc1ccsc1/C=C(/SCc1ccc(F)cc1)C(=O)c1ccc(Br)cc1	> 100 µM	50 µM
COc1ccc(C(=O)/C(=C\c2ccc(O)c([N+](=O)[O-])c2)SCc2ccc(Br)cc2)cc1	10 µM	10 µM
COc1ccc2[nH]cc(/C=C(/Sc3ccc(Br)cc3)C(=O)c3ccc(Br)cc3)c2c1	10 µM	10 µM
O=C(/C(=C\c1ccc(O)cc1)S(=O)(=O)Cc1ccc(F)cc1)c1ccc(Br)cc1	10 µM	10 µM
O=C(/C(=C\c1ccccc1OCc1ccccc1)SCc1ccc(Cl)c(Cl)c1)c1ccc(Cl)cc1	10 µM	10 µM
O=C(/C(=C\c1ccc(O)cc1O)Sc1ccc(Br)cc1)c1ccc(Cl)cc1	25 µM	50 µM
O=C(/C(=C\c1ccccc1OCc1ccccc1)Sc1ccc(Br)cc1)c1ccc(Cl)cc1	10 µM	10 µM
O=C(/C(=C\c1ccc(O)c([N+](=O)[O-])c1)S(=O)(=O)c1ccc(I)cc1)c1ccc(Br)cc1	25 µM	25 µM
O=C(/C(=C\c1cc(Cl)cc(Cl)c1Cl)S(=O)(=O)Cc1ccc(Cl)cc1)c1ccc(Br)cc1	1 µM	1 µM
O=C(/C(=C\c1c(O)cc(O)cc1O)S(=O)(=O)c1ccccc1Br)c1ccc(Br)cc1	50 µM	50 µM
Cc1ccc(S(=O)(=O)/C(=C/c2c[nH]c3ccccc23)C(=O)c2ccc(Br)cc2)cc1	10 µM	10 µM
Cc1ccc(S/C(=C/c2ccc(-c3ccccc3)cc2)C(=O)c2ccc(Cl)cc2)cc1	25 µM	50 µM
Cc1ccc(S/C(=C/c2ccc(N(C)C)cc2)C(=O)c2ccc(Br)cc2)cc1	50 µM	> 100 µM
COc1ccccc1/C=C(/SCc1ccc(C)cc1)C(=O)c1ccc(Cl)cc1	10 µM	10 µM

Continued by falling GI50 [1], values first:

GI50 [1]	GI50 [2]	Compound
1 µM	1 µM	O=C(/C(=C\c1ccccc1OCc1ccccc1)SCc1ccc(F)cc1)c1ccc(Br)cc1
1 µM	1 µM	Cc1ccc(S(=O)(=O)/C(=C/c2cc(C)cc(C)c2)C(=O)c2ccc(Cl)cc2)cc1
1 µM	1 µM	O=C(O)c1ccc(C(=O)/C(=C\c2ccc(N3CCN(Cc4ccccc4)CC3)c([N+](=O)[O-])c2)SCc2ccc(F)cc2)cc1
1 µM	1 µM	O=C(/C(=C\c1ccc(Br)c([N+](=O)[O-])c1)Sc1ccc(Br)cc1)c1ccc(Br)cc1
1 µM	1 µM	O=C(/C(=C\c1ccc(Br)cc1)S(=O)(=O)c1ccccc1Br)c1ccc(Br)cc1
1 µM	1 µM	Cc1ccc(S(=O)(=O)/C(=C/c2cc(C)ccc2C)C(=O)c2ccc(Cl)cc2)cc1
1 µM	1 µM	O=C(/C(=C\c1ccc(I)cc1)Sc1ccc(Br)cc1)c1ccc(Br)cc1
1 µM	10 µM	COc1ccc(/C=C(\C(=O)c2ccc(Cl)cc2)S(=O)(=O)Cc2ccc(Cl)cc2)c(OC)c1OC
1 µM	10 µM	CN(C)c1ccc(/C=C(/SCc2ccc(Cl)cc2)C(=O)c2ccc(Br)cc2)cc1
1 µM	1 µM	O=C(/C(=C\c1ccc(F)cc1C(F)(F)F)S(=O)(=O)Cc1ccc(Cl)c(Cl)c1)c1ccc(Cl)cc1
1 µM	1 µM	O=C(O)c1ccc(C(=O)/C(=C\c2ccc(Br)cc2)SCc2ccc(Br)cc2)cc1
1 µM	1 µM	O=C(/C(=C\c1ccc(F)cc1F)Sc1ccc(Br)cc1)c1ccc(Br)cc1
1 µM	1 µM	COc1ccc(/C=C(\C(=O)c2ccc(Br)cc2)S(=O)(=O)c2ccc(C)cc2)cc1
1 µM	1 µM	O=C(/C(=C/c1ccc(Cl)cc1)Cc1ccc(Cl)c(Cl)c1)c1ccc(Cl)cc1Cl
1 µM	1 µM	Cc1ccc(S/C(=C/c2c[nH]c3ccc(Br)cc23)C(=O)c2ccc(Cl)cc2)cc1
1 µM	50 µM	O=C(/C(=C\c1c[nH]c2ccc(Br)cc12)SCc1ccc(F)cc1)c1ccc(Cl)cc1
1 µM	10 µM	O=C(/C(=C\c1ccc([N+](=O)[O-])c(O)c1)SCc1ccc(Br)cc1)c1c(F)c(F)c(F)c(F)c1F
1 µM	1 µM	Cc1ccc(CS(=O)(=O)/C(=C/c2ccccc2OCc2ccccc2)C(=O)c2ccc(Cl)cc2)cc1
1 µM	10 µM	O=C(/C(=C\c1ccc(O)cc1)SCc1ccc(Cl)cc1)c1ccc(Cl)cc1
1 µM	10 µM	O=C(/C(=C\c1ccc(O)c([N+](=O)[O-])c1)SCc1ccc(Br)cc1)c1ccc(C(F)(F)F)cc1
1 µM	1 µM	COc1ccc(S/C(=C/c2ccccc2OCc2ccccc2)C(=O)c2ccc(Cl)cc2)cc1
1 µM	1 µM	Cc1ccc(CS/C(=C/c2cc([N+](=O)[O-])ccc2F)C(=O)c2ccc(Cl)cc2)cc1
1 µM	50 µM	COc1ccc(/C=C(/Sc2ccc(Br)cc2)C(=O)c2ccc(Cl)cc2)cc1
1 µM	1 µM	O=C(/C(=C\c1csc([N+](=O)[O-])c1)S(=O)(=O)c1ccc(Br)cc1)c1ccc(Br)cc1
1 µM	1 µM	O=C(/C(=C\OCc1ccccc1)S(=O)(=O)c1ccccc1Cl)c1ccc(Cl)cc1
1 µM	10 µM	O=C(/C(=C\c1ccc(O)c([N+](=O)[O-])c1)S(=O)(=O)Cc1ccc(Br)cc1)c1ccc(Br)cc1
